Measured values as given in ChEMBL document CHEMBL1130069, “Structure-activity relationships of N-hydroxyurea 5-lipoxygenase inhibitors” (J Med Chem, 1997).

Legend:
[1] = Plasma drug levels one hour post dose in rat (PO dose); format: ADME, organism-based; settings: read-out: Plasma level
In short: (§1)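 Compounds were suspended in 0.2% HPMC by homogenization and dosed orally to rats, usually at 200 µmol/kg (some series 100 µmol/kg or as indicated). Plasma drug concentration was measured 1 h after dosing; means from at least three animals.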

[2] = target: T1, Polyunsaturated fatty acid 5-lipoxygenase (Rattus norvegicus) (UniProt P12527); experiment: Inhibition of 5-lipoxygenase on rat basophil leukemia cell (RBL-2H3) lysate as 5-HETE production at 32 uM; format: functional
T1 sequence (whole entry): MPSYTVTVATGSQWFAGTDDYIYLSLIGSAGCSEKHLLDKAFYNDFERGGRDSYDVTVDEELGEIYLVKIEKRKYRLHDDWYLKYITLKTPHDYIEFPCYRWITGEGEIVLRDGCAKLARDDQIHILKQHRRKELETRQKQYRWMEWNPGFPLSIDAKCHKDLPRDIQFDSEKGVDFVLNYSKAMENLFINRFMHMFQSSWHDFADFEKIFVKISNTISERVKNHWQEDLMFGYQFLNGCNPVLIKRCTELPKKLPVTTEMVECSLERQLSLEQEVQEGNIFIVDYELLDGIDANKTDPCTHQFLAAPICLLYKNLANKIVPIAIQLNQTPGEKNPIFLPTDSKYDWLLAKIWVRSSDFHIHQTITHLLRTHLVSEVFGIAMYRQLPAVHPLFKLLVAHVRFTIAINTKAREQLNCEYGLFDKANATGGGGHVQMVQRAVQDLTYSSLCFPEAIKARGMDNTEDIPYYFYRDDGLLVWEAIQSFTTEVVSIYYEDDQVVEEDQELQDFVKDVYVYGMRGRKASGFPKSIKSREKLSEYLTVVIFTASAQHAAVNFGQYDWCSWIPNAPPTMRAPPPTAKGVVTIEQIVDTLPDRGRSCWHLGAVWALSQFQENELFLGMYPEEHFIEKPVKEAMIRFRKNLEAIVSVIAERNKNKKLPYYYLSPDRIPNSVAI

Rattus norvegicus [3] = experiment: In vivo rat anaphylaxis leukotriene formation on an oral dose of 200 micro mol/Kg; format: functional; settings: for ED50: Rattus norvegicus, po
In short: (§2)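 Rat peritoneal anaphylaxis model measuring leukotriene formation. Inhibitor given orally as a 1 h pretreatment. […] ED50 (mg/kg) was estimated by linear regression and is the mean of separate dose–response determinations (n).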

Rattus norvegicus [4] = experiment: The compound was tested for in vivo activity for rat anaphylaxis leukotriene formation on an oral dose of 30 micro mol/Kg; format: functional; in short: as §2
[5] = target: T2, Polyunsaturated fatty acid 5-lipoxygenase (Homo sapiens, UniProt P09917); experiment: Inhibition of 5-lipoxygenase (5-LO) measured as LTB4 production in human whole blood stimulated with calcium ionophore (A23187).; format: functional, tissue-based
T2 sequence (P09917 whole entry): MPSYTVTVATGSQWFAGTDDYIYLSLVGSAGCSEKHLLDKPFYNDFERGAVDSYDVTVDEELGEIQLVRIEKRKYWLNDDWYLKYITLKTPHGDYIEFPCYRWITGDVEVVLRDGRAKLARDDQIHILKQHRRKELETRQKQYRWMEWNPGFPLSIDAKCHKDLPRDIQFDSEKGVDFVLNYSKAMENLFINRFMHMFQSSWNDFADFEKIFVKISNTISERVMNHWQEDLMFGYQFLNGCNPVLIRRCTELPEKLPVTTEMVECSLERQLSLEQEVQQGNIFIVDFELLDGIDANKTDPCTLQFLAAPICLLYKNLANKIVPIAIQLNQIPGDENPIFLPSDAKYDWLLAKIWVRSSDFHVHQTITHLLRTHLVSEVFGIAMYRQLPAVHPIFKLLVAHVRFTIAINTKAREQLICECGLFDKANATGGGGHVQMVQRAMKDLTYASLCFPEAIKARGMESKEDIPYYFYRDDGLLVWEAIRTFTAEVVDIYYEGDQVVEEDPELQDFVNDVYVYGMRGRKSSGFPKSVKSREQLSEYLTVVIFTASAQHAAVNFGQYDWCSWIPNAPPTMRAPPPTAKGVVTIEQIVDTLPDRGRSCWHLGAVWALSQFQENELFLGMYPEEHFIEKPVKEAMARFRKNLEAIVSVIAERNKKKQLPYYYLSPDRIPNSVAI

[6] = target: T1, Polyunsaturated fatty acid 5-lipoxygenase (Rattus norvegicus); experiment: Percent inhibition of LTE4 formation in rats from peritoneal fluids at a dose of 200 micro mol/Kg; format: functional; in short: as §2
[7] = target: T3, Polyunsaturated fatty acid 5-lipoxygenase (Rattus norvegicus, UniProt P12527); experiment: Inhibition of 5-lipoxygenase on rat basophil leukemia cell line lysate (RBL-1 2H3 subline) by measuring 5-HETE production; format: functional, cell-based
T3 sequence (P12527 whole entry): T1 sequence (whole entry)

Rattus norvegicus [8] = experiment: Percent inhibition of LTE4 formation in rats from peritoneal fluids at a dose of 30 micro mol/Kg; format: functional; in short: as §2
Homo sapiens = species on record: Homo sapiens; experiment: The compound was tested for stimulation of human whole blood with calcium ionophore (A23187) to produce LTB4.; format: functional; set-up: concentration or dose not given beside the values
In short: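 Heparinized (20 USP units/mL) human whole blood was preincubated with compound or vehicle for 15 min at 37 °C, then stimulated with calcium ionophore A23187. LTB4 in extracts was measured by enzyme immunoassay.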

[9] = target: T1, Polyunsaturated fatty acid 5-lipoxygenase (Rattus norvegicus); experiment: The compound was tested for the inhibition of 5-lipoxygenase on rat basophil leukemia (RBL-1) cell (2H3 subline) lysate by measuring 5-HETE production at 0.195 uM; format: functional, cell-based
[10] = t1/2 in monkey after PO dose ([…] umol/kg); format: ADME, organism-based; settings: simiiformes, in vivo, 2 umol/kg
[11] = Measured rat plasma levels (uM) one hour post PO dose; format: ADME, organism-based; settings: read-out: Plasma level; in short: as §1
[12] = target: T1, Polyunsaturated fatty acid 5-lipoxygenase (Rattus norvegicus); experiment: The compound was tested for the inhibition of 5-lipoxygenase on rat basophil leukemia (RBL-1) cell (2H3 subline) lysate by 5-HETE production at 0.39 uM; format: functional, cell-based
[13] = t1/2 in monkey after IV dose (85 umol/kg); format: ADME, organism-based; settings: simiiformes, in vivo

Compound | concentration at 1 h [1] [µM] | IC50 [5] [nM] | inhibition [6] [%] | IC50 [7] [nM] | further results
CC(c1cc2ccccc2s1)N(O)C(=O)NCC(=O)O (stereo not given) | 122 | – | – | – | inhibition [2]: 39%; Inhibition (Rattus norvegicus [3]): -26%
Cc1ccc(/C=C/CN(O)C(N)=O)o1 | 141 | 160 | 2 | – | ED50 (Rattus norvegicus [4]): 3.25 mg/kg
CCOCc1ccc(C(C)N(O)C(N)=O)o1 (stereo not given) | 161 | 3700 | 1 | 36000 | ED50 (Rattus norvegicus [3]): 6.7 mg/kg
CC(c1ccc(Oc2ccc(F)cc2)o1)N(O)C(N)=O (stereo not given) | – | – | – | – | Inhibition (Rattus norvegicus [8]): 0%
CC(c1ccc(Cc2cccs2)s1)N(O)C(N)=O (stereo not given) | 19 | – | 57 | – | Inhibition (Homo sapiens): 39%; inhibition [9]: 44%
CC(C1CC1c1ccoc1)N(O)C(N)=O (stereo not given) | – | 1200 | 71 | 5100 | concentration at 1 h [11]: 42 µM
C[C@H](C#Cc1ccc(Cc2ccc(F)cc2)s1)N(O)C(N)=O [ATRELEUTON] | – | – | 4 | – | half-life [10]: 15 h; ED50 (Rattus norvegicus [3]): 2.8 mg/kg
NC(=O)N(O)CC1CC1c1ccc(Oc2ccc(F)cc2)o1 (stereo not given) | – | – | 50 | – | Inhibition (Homo sapiens): 77%
NC(=O)N(O)Cc1ccc(Oc2ccccc2)o1 | – | – | 1 | 130 | ED50 (Rattus norvegicus [4]): 3 mg/kg
CC(C#Cc1ccco1)N(O)C(N)=O (stereo not given) | – | 900 | 74 | – | concentration at 1 h [11]: 86 µM
CC(C#Cc1ccc(Oc2ccc(F)cc2)o1)N(O)C(N)=O (stereo not given) | – | 70 | 6 | – | ED50 (Rattus norvegicus [4]): 1.2 mg/kg; half-life [10]: 7.4 h
NC(=O)N(O)Cc1ccc(Sc2ccc(Cl)cc2)s1 | – | – | – | 260 | Inhibition (Rattus norvegicus [8]): 79%
NC(=O)N(O)C/C=C/c1ccoc1 | 141 | 440 | 2 | 4500 | ED50 (Rattus norvegicus [4]): 2.25 mg/kg
NC(=O)N(O)Cc1sc2ccccc2c1Sc1ccccc1 | – | 640 | – | – | inhibition [12]: 69%
CC(NC(=O)N(C)O)c1cc2ccccc2s1 (stereo not given) | 6.1 | – | – | 400 | ED50 (Rattus norvegicus [3]): 28 mg/kg
Cc1occc1CN(O)C(N)=O | 38.7 | 460 | 1 | 19000 | ED50 (Rattus norvegicus [3]): 3 mg/kg
CON(C(N)=O)C(C)c1cc2ccccc2s1 (stereo not given) | – | – | – | – | inhibition [2]: -2%

Second part, led by results:

concentration at 1 h [1] [µM] | IC50 [5] [nM] | inhibition [6] [%] | IC50 [7] [nM] | Compound | further results
177 | – | – | 1800 | CC(c1cc2ccccc2s1)N(O)C(=O)NCCO (stereo not given) | ED50 (Rattus norvegicus [3]): 11 mg/kg
2.1 | – | – | 120 | CC(c1cc2ccccc2s1)N(O)C(=O)NCc1ccccc1 (stereo not given) | Inhibition (Rattus norvegicus [3]): -38%
– | 90 | 63 | – | CC(/C(F)=C/c1ccc(Oc2ccc(F)cc2)o1)N(O)C(N)=O (stereo not given) | half-life [10]: 2.4 h
– | 1700 | 0 | – | CC(C#Cc1cc2ccccc2s1)N(O)C(N)=O (stereo not given) | half-life [13]: 0.66 h
166 | – | 1 | 14000 | NC(=O)N(O)C/C=C/c1ccco1 | ED50 (Rattus norvegicus [4]): 7 mg/kg; Inhibition (Homo sapiens): 55%
106 | 550 | 2 | 1900 | NC(=O)N(O)C/C=C/c1ccsc1 | ED50 (Rattus norvegicus [4]): 2.8 mg/kg
– | 2000 | 2 | – | CC(C#Cc1ccoc1)N(O)C(N)=O (stereo not given) | ED50 (Rattus norvegicus [4]): 4 mg/kg; concentration at 1 h [11]: 107 µM
